In ChEMBL document CHEMBL4402611, “Phenyl(thio)phosphon(amid)ate Benzenesulfonamides as Potent and Selective Inhibitors of Human Carbonic Anhydrases II and VII Counteract Allodynia in a Mouse Model of Oxaliplatin-Induced Neuropathy” (J Med Chem, 2020):
pKi: −log10 of the molar value. Calls of active or inactive are those of the source.

Tests used:
Carbonic anhydrase 7 = Carbonic anhydrase 7 (Homo sapiens, UniProt P43166); test: Inhibition of human recombinant carbonic anhydrase 7 preincubated with enzyme for 1 hr prior to testing by phenol red-based stopped-flow CO2 hydration assay
Sequence of Carbonic anhydrase 7 (P43166 whole entry): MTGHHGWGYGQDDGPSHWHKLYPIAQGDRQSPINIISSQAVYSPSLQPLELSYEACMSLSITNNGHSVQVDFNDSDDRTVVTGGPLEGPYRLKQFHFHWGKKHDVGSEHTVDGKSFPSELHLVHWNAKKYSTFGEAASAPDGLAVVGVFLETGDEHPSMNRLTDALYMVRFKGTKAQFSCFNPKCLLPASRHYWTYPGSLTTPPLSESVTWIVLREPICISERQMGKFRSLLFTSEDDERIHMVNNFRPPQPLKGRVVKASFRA

[1] = molecular target: Carbonic anhydrase 5B, mitochondrial (Homo sapiens, UniProt Q9Y2D0); test: Inhibition of human recombinant carbonic anhydrase 5B preincubated with enzyme for 1 hr prior to testing by phenol red-based stopped-flow CO2 hydration assay
Sequence of Carbonic anhydrase 5B, mitochondrial (Q9Y2D0 whole entry): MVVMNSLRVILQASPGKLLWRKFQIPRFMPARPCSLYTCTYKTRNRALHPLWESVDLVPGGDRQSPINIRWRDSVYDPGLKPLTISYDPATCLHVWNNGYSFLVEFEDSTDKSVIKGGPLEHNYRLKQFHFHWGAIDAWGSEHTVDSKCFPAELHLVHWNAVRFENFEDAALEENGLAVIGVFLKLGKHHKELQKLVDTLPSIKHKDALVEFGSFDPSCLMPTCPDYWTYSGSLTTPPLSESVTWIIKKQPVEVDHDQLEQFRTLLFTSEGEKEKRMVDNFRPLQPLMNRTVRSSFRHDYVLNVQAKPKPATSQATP

Carbonic anhydrase 2 = Carbonic anhydrase 2 (Homo sapiens, UniProt P00918); test: Inhibition of human recombinant carbonic anhydrase 2 preincubated with enzyme for 1 hr prior to testing by phenol red-based stopped-flow CO2 hydration assay
Carbonic anhydrase 12 = Carbonic anhydrase 12 (Homo sapiens, UniProt O43570); test: Inhibition of human recombinant carbonic anhydrase 12 preincubated with enzyme for 1 hr prior to testing by phenol red-based stopped-flow CO2 hydration assay
Sequence of Carbonic anhydrase 12 (O43570 whole entry): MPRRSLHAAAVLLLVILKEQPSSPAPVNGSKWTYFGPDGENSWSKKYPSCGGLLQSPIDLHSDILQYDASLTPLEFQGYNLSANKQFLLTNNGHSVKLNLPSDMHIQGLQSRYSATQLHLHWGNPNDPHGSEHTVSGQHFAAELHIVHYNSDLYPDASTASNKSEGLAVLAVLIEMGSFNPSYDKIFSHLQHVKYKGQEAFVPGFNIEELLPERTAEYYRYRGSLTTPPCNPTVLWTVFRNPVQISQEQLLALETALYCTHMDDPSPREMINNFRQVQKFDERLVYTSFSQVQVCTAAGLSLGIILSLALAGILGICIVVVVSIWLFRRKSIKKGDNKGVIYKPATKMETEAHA

Carbonic anhydrase 4 = Carbonic anhydrase 4 (Homo sapiens, UniProt P22748); test: Inhibition of human recombinant carbonic anhydrase 4 preincubated with enzyme for 1 hr prior to testing by phenol red-based stopped-flow CO2 hydration assay
Sequence of Carbonic anhydrase 4 (P22748 whole entry): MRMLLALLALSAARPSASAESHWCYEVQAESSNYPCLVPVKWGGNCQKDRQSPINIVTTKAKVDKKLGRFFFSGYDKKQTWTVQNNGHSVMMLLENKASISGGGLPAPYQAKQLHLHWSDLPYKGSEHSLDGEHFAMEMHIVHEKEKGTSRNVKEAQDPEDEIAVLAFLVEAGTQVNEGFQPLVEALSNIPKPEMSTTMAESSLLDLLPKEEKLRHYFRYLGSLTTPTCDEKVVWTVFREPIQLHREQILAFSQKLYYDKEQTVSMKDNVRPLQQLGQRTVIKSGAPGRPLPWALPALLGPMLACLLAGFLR

Carbonic anhydrase 9 = Carbonic anhydrase 9 (Homo sapiens, UniProt Q16790); test: Inhibition of human recombinant carbonic anhydrase 9 preincubated with enzyme for 1 hr prior to testing by phenol red-based stopped-flow CO2 hydration assay; type: single protein
Carbonic anhydrase 1 = Carbonic anhydrase 1 (Homo sapiens, UniProt P00915); test: Inhibition of human recombinant carbonic anhydrase 1 preincubated with enzyme for 1 hr prior to testing by phenol red-based stopped-flow CO2 hydration assay
Sequence of Carbonic anhydrase 1 (P00915 whole entry): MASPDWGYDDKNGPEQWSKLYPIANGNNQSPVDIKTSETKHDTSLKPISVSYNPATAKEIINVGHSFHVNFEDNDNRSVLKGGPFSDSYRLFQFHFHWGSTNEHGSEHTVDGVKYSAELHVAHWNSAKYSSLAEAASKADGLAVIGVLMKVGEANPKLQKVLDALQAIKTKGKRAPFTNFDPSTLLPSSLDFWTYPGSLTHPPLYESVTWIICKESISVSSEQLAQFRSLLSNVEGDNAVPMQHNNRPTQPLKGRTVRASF

[2] = molecular target: Carbonic anhydrase 5A, mitochondrial (Homo sapiens, UniProt P35218); test: Inhibition of human recombinant carbonic anhydrase 5A preincubated with enzyme for 1 hr prior to testing by phenol red-based stopped-flow CO2 hydration assay
Sequence of Carbonic anhydrase 5A, mitochondrial (P35218 whole entry): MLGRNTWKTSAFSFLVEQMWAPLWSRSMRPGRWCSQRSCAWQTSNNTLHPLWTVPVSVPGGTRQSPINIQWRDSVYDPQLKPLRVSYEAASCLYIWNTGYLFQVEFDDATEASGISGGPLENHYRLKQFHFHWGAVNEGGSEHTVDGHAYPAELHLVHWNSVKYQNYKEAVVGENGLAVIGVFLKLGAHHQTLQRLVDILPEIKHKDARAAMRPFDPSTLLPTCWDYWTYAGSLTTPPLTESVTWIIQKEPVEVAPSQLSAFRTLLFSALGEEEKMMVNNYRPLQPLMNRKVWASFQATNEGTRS

Mus musculus [3] = test: Antinociceptive activity in CD-1 albino mouse model of oxaliplatin-induced neuropathic pain assessed as decrease in pain-related behaviour measured as licking latency at 50 mg/kg, po treated on day 15 post oxaliplatin treatment and measured after 15 to 45 mins post dose by cold plate test; type: functional, organism-based
How it was run: (§1)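 Male CD-1 mice (22–25 g) given oxaliplatin 2.4 mg kg–1 i.p. in 5% glucose on days 1–2, 5–9 and 12–14 (10 injections). On day 15, compounds were suspended in 1% CMC and given once orally. Cold plate held at 4 °C; latency to first hind-paw licking recorded, 30 s cutoff. Readings taken before dosing and at 15, 30, 45 and 60 min after. 12 mice per group over two sets, observers blinded.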

[4] = Stability of compound in aqueous HCl solution at pH 2 measured up to 120 mins by LC-MS/MS analysis; type: physicochemical; settings: buffer, pH 2, 2 h
How it was run: (§2)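 Analyte (1 μM final) incubated at 37 °C in PBS, 10 mM HCl (pH 2) or human plasma. Sampling at 0, 30, 60 and 120 min, each in triplicate. Samples were quenched with acetonitrile containing verapamil internal standard, centrifuged and diluted. Read-out was LC–MS/MS with positive ESI and MRM on a PFP column.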

Mus musculus [5] = test: Antinociceptive activity in orally dosed CD-1 albino mouse model of oxaliplatin-induced neuropathic pain assessed as decrease in pain-related behaviour measured as licking latency treated on day 15 post oxaliplatin treatment and measured after 15 to 60 mins post dose by cold plate test; type: functional, organism-based; how it was run: as §1
[6] = Stability of compound in human plasma measured up to 120 mins by LC-MS/MS analysis; type: ADME, cell-free; settings: 2 h; how it was run: as §2
Mus musculus [7] = test: (§3) Antinociceptive activity in CD-1 albino mouse model of oxaliplatin-induced neuropathic pain assessed as decrease in pain-related behaviour measured as licking latency at 100 mg/kg, po treated on day 15 post oxaliplatin treatment and measured after 30 to 45 mins post dose by cold plate test; type: functional, organism-based; how it was run: as §1
[8] = Stability of compound in PBS buffer measured up to 120 mins by LC-MS/MS analysis; type: physicochemical; settings: 2 h; how it was run: as §2
Mus musculus [9] = test: as §3, with “15” for “30 to 45”, “test (reference value: 18.1 +/- 0.3 sec)” for “test”; type: functional
[10] = Solubility of compound in water; type: physicochemical; settings: buffer
Mus musculus [11] = test: Antinociceptive activity in CD-1 albino mouse model of oxaliplatin-induced neuropathic pain assessed as decrease in pain-related behaviour measured as licking latency at 100 mg/kg, po treated on day 15 post oxaliplatin treatment and measured after 30 mins post dose by cold plate test; type: functional, organism-based; how it was run: as §1
Mus musculus [12] = test: Antinociceptive activity in orally dosed CD-1 albino mouse model of oxaliplatin-induced neuropathic pain assessed as decrease in pain-related behaviour measured as licking latency treated on day 15 post oxaliplatin treatment and measured upto 45 mins post dose by cold plate test; type: functional, organism-based; how it was run: as §1
Mus musculus [13] = test: Antinociceptive activity in CD-1 albino mouse model of oxaliplatin-induced neuropathic pain assessed as decrease in pain-related behaviour measured as licking latency at 10 to 100 mg/kg, po treated on day 15 post oxaliplatin treatment and measured after 15 to 30 mins post dose by cold plate test; type: functional, organism-based; how it was run: as §1
[14] = Stability of compound in aqueous HCl solution assessed as half life at pH 2 measured up to 120 mins by LC-MS/MS analysis; type: physicochemical; settings: buffer, pH 2, 2 h
How it was run: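 Analyte (1 μM final) incubated at 37 °C in 10 mM aqueous HCl (pH 2), sampled in triplicate at 0, 30, 60 and 120 min. Quenched with acetonitrile containing verapamil internal standard, then quantified by LC–MS/MS with positive-ion MRM. Half-life taken from the degradation profile.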

| Compound | pKi (Carbonic anhydrase 7) | pKi [1] | pKi (Carbonic anhydrase 2) | pKi (Carbonic anhydrase 12) | pKi (Carbonic anhydrase 4) | pKi (Carbonic anhydrase 9) | pKi (Carbonic anhydrase 1) | pKi [2] | Activity (Mus musculus [3]) | Stability [4] | Activity (Mus musculus [5]) | Stability [6] | Activity (Mus musculus [7]) | Stability [8] | Time (Mus musculus [9]) [s] | solubility [10] | Activity (Mus musculus [11]) | Activity (Mus musculus [12]) | Activity (Mus musculus [13]) | Stability [14] |
| --- | --- | --- | --- | --- | --- | --- | --- | --- | --- | --- | --- | --- | --- | --- | --- | --- | --- | --- | --- | --- |
| NS(=O)(=O)c1ccc(OP(=O)(c2ccccc2)N2CCOCC2)cc1 (racemic) | 7.52 | 7.56 | 8.10 | 7.56 | 6.92 | 7.95 | 6.50 | 7.36 | – | – | – | – | – | – | – | – | – | – | – | – |
| C#CCO[P@](=O)(Oc1ccc(S(N)(=O)=O)cc1)c1ccccc1 | 8.96 | 7.72 | 9.11 | 7.76 | 6.13 | – | 6.25 | 6.97 | Active | – | – | – | – | – | – | – | – | – | – | – |
| NS(=O)(=O)c1ccc(OP(=O)(Oc2ccccc2)c2ccccc2)cc1 (racemic) | 7.50 | 7.64 | 7.82 | 7.61 | 5.58 | 7.88 | 6.01 | 6.33 | – | – | – | – | – | – | – | – | – | – | – | – |
| NP(=O)(Oc1ccc(S(N)(=O)=O)cc1)c1ccccc1 (racemic) | 7.72 | 7.90 | 7.75 | 7.81 | 6.53 | 7.68 | 6.71 | 7.38 | – | – | – | – | – | – | – | – | – | – | – | – |
| NS(=O)(=O)c1ccc(OP(=O)(NCc2ccccc2)c2ccccc2)cc1 (racemic) | 7.81 | 7.16 | 7.28 | 7.71 | 6.19 | 8.59 | 5.77 | 7.23 | – | – | – | – | – | – | – | – | – | – | – | – |
| C#CCOP(=O)(Oc1ccc(S(N)(=O)=O)cc1)c1ccccc1 (racemic) | 7.91 | 7.42 | 8.44 | 7.57 | 5.88 | – | 6.38 | 7.09 | – | Stable | Dose-dependent effect | Stable | Active | Stable | – | – | – | – | – | – |
| CCOP(=O)(Oc1ccc(S(N)(=O)=O)cc1)c1ccccc1 (racemic) | 7.42 | 7.40 | 7.44 | 7.65 | 6.37 | 7.73 | 6.40 | 6.85 | – | – | – | – | – | – | – | – | – | – | – | – |
| NS(=O)(=O)c1ccc(OP(=O)(O)c2ccccc2)cc1 | 7.79 | 7.28 | 7.42 | 7.51 | 6.66 | 7.58 | 6.71 | 7.12 | – | – | – | – | – | – | – | – | – | – | – | – |
| CC(=O)Nc1nnc(S(N)(=O)=O)s1 [ACETAZOLAMIDE] | – | – | – | – | – | – | – | – | – | – | – | – | – | – | 15.8 | – | – | – | – | – |
| CCCNP(=O)(Oc1ccc(S(N)(=O)=O)cc1)c1ccccc1 (racemic) | 7.68 | 7.47 | 7.58 | 7.76 | 5.82 | 8.49 | 6.12 | 7.07 | – | – | – | – | – | – | – | – | – | – | – | – |
| NS(=O)(=O)c1ccc(OP(=O)(Oc2ccc(S(N)(=O)=O)cc2)c2ccccc2)cc1 | 8.11 | 7.82 | 8.49 | 7.77 | 6.44 | 7.71 | 6.17 | 6.55 | – | Stable | – | Stable | – | Stable | – | Insoluble | Active | – | – | – |
| NS(=O)(=O)c1ccc(OP(=O)(Sc2ccccc2)c2ccccc2)cc1 (racemic) | 7.80 | 7.54 | 7.46 | 7.41 | 5.58 | 8.18 | 5.79 | 6.42 | – | – | – | – | – | – | – | – | – | – | – | – |
| NS(=O)(=O)c1ccc(OP(=O)(SCc2ccccc2)c2ccccc2)cc1 (racemic) | 7.12 | 7.23 | 7.19 | 7.67 | 5.35 | 7.60 | 5.49 | 6.82 | – | – | – | – | – | – | – | – | – | – | – | – |
| CCN(CC)P(=O)(Oc1ccc(S(N)(=O)=O)cc1)c1ccccc1 (racemic) | 7.87 | 7.31 | 7.76 | 7.33 | 6.43 | 7.71 | 6.28 | 6.97 | – | – | – | – | – | – | – | – | – | – | – | – |
| COCCOP(=O)(Oc1ccc(S(N)(=O)=O)cc1)c1ccccc1 (racemic) | 7.60 | 7.17 | 7.55 | 7.45 | 5.78 | 7.92 | 6.11 | 7.23 | – | – | – | – | – | – | – | – | – | – | – | – |
| CC(C)OP(=O)(Oc1ccc(S(N)(=O)=O)cc1)c1ccccc1 (racemic) | 8.21 | 7.70 | 7.89 | 7.38 | 5.92 | 7.76 | 6.51 | 7.00 | – | Stable | – | Stable | – | Stable | – | – | – | Dose-dependent effect | – | – |
| NS(=O)(=O)c1ccc(OP(=O)(Nc2ccccc2)c2ccccc2)cc1 (racemic) | 8.26 | 7.62 | 8.62 | 7.68 | 6.07 | 7.71 | 6.09 | 6.73 | – | Stable | – | Stable | – | Stable | – | – | – | – | Active | – |
| CN1CCN(P(=O)(Oc2ccc(S(N)(=O)=O)cc2)c2ccccc2)CC1 (racemic) | 7.77 | 7.33 | 8.04 | 7.60 | 7.11 | 7.21 | 6.41 | 6.78 | – | Stable | – | Stable | – | Stable | – | Soluble | – | – | Active | – |
| CCSP(=O)(Oc1ccc(S(N)(=O)=O)cc1)c1ccccc1 (racemic) | 7.38 | 7.01 | 7.52 | 7.47 | 5.86 | 7.57 | 6.14 | 7.03 | – | – | – | – | – | – | – | – | – | – | – | – |
| C#CCO[P@@](=O)(Oc1ccc(S(N)(=O)=O)cc1)c1ccccc1 | 7.15 | 7.18 | 7.25 | 7.31 | 5.70 | – | 6.44 | 7.18 | inactive | – | – | – | – | – | – | – | – | – | – | – |
| NS(=O)(=O)c1ccc(OP(=O)(c2ccccc2)N2CCCC2)cc1 (racemic) | 8.03 | 7.59 | 8.77 | 7.24 | 6.51 | 7.54 | 6.62 | 7.11 | – | – | – | Stable | – | Stable | – | – | – | – | – | Unstable |
| CCCCCCCCCCCCSP(=O)(Oc1ccc(S(N)(=O)=O)cc1)c1ccccc1 (racemic) | 7.00 | 6.65 | 6.63 | 7.32 | 5.38 | 7.29 | 5.08 | 6.19 | – | – | – | – | – | – | – | – | – | – | – | – |
| COP(=O)(Oc1ccc(S(N)(=O)=O)cc1)c1ccccc1 (racemic) | 7.44 | 7.61 | 7.94 | 7.33 | 6.59 | 7.79 | 6.31 | 7.29 | – | – | – | – | – | – | – | – | – | – | – | – |
